Only some compounds are listed: those with a hit (about 3.1% of all), similar ones and a draw of the others.
LEDGF integ inh – blocks HIV-1 LEDGF/p75-dependent DNA integration; inhibition, % at 3.7 µM; TR-FRET IN-LEDGF/p75 DNA integration, Eu/Cy5; actives 0.64% (n = 370,000);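 active = inhibition above the screen-wide mean plus 3 SD, cut at about 13% in these data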;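 also: signal is the Cy5 over europium emission ratio at 671 and 618 nm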
RBBP9 inhibitor – human RBBP9 hydrolase inhibition; inhibition, % at 7.94 µM; O75884; recombinant RBBP9, FP-Rh probe fluorescence polarization; actives 0.2% (n = 220,000);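 active = inhibition above the campaign mean of all tested compounds plus 3 SD, cut at about 14% in these data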
Target sequence (O75884 whole entry, looked up): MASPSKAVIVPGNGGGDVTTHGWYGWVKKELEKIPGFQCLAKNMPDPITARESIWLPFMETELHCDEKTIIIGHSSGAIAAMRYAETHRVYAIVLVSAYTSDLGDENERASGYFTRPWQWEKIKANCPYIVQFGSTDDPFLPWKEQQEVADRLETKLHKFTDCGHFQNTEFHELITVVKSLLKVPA
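system = RBBP9 protein | input = RBBP9 at 2.5 µM in dispensed solution, before mixing | measured by = fluorescence polarization (mP), excitation 525 nm, emission 598 nm | incubation = enzyme-compound preincubation 30 min, then probe labeling 45 min, 25 °C | buffer or medium = Tris-NaCl-Pluronic buffer, pH 8.0 | compound = single dose 7.94 µM | also added = FP-Rh probe, 375 nM dispensing solution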
ABHD5-PLIN5 inh – blocks binding of human ABHD5 to perilipin-5 | Q00G26+Q8WTS1 | Split G. princeps luciferase complementation, luminescence, 4 h | inhibition, % at 4 µM | actives 0.78% (n = 360,000) | AID 602281;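 active = inhibition above the mean inhibition across every tested compound plus 3 SD, cut at about 22% in these data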
MBD2 DNA inh – MBD2-methylated oligo binding inhibition | TR-FRET, MBD2 binding to methylated oligonucleotide | inhibition, % at 4.4 µM | actives 0.31% (n = 370,000) | AID 686964; in the data active = inhibition above about 13%
Target sequence (Q9UBB5 whole entry, looked up): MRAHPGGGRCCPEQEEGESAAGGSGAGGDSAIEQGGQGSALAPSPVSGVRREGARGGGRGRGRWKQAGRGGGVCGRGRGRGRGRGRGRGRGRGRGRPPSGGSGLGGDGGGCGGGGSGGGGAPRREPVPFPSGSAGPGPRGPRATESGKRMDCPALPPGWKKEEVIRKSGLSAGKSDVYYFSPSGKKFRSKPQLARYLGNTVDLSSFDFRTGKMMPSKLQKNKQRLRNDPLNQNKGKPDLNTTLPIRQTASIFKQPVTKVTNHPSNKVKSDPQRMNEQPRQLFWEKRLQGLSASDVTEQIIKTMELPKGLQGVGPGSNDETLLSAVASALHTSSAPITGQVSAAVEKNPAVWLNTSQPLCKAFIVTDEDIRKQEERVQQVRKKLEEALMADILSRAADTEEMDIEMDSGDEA
UHRF1 MBD2 ctr – human UHRF1 methylated DNA binding inhibitors; UHRF1 binding to methylated oligo, TR-FRET; inhibition, % at 4.4 µM; actives 0.75% (n = 370,000); in the data active = inhibition above about 21%;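 also: UHRF1 SRA domain binding a hemimethylated CpG hairpin DNA probe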
PRMT1 FP inh – inhibitors of human PRMT1. Q99873. recombinant PRMT1, activity-based probe fluorescence polarization. inhibition, % at 2.79 µM. actives 1.3% (n = 370,000). AID 652257;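 active = inhibition above about 21% made by adding two undisclosed values, limit read from the data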
ABHD5 PLIN5 conf – ABHD5-PLIN5 interaction inhibition, confirmed; shares compounds with ABHD5-PLIN5 inh; biochemical ABHD5-PLIN5 interaction, luminescence; inhibition, % at 4 µM; actives 67% (n = 2,200); in the data active = inhibition above about 23%
HNF4 counter – HNF4 split-luciferase signal hit, counter-screen. shares compounds with ABHD5-PLIN5 inh. HNF4 dimerization, luminescence, biochemical. inhibition, % at 4 µM. actives 77% (n = 2,200). AID 651674;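 active = mean inhibition across replicate wells exceeding the computed hit threshold, cut at about 13% in these data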;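 also: light from luciferase halves that rejoin when HNF4 fusion proteins dimerize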
Hits are given with their value.

How did COC(=O)[C@]12C[C@H](CC(=O)NCCCCc3ccccc3)C(=O)N(Cc3ccco3)C1=C[C@H](C(C)(C)C)O[C@@H]2C do in these assays?
LEDGF integ inh: inactive; MBD2 DNA inh: inactive; UHRF1 MBD2 ctr: inactive; PRMT1 FP inh: inactive

Results for CC(C)CN1C(=O)[C@]2(CC(=O)N(C)C2c2ccccc2)c2cc(-n3cc(C4=CCCCC4)nn3)ccc21 (some centres not stated) ?
LEDGF integ inh: inactive; MBD2 DNA inh: inactive; UHRF1 MBD2 ctr: inactive; PRMT1 FP inh: inactive

What do the screens show for `O=C(c1ccco1)N1CCN(S(=O)(=O)c2ccc(Oc3ccccc3)cc2)CC1`?
LEDGF integ inh: inactive; RBBP9 inhibitor: inactive; ABHD5-PLIN5 inh: 50; MBD2 DNA inh: inactive; UHRF1 MBD2 ctr: inactive; PRMT1 FP inh: inactive; ABHD5 PLIN5 conf: inactive; HNF4 counter: 18

What do the screens show for `COc1ccc(Cn2cc(CN3[C@@H](Cc4ccccc4)COc4cc(Br)ccc4S3(=O)=O)nn2)cc1`?
LEDGF integ inh: inactive; MBD2 DNA inh: inactive; UHRF1 MBD2 ctr: inactive; PRMT1 FP inh: inactive

Results for CCOC(=O)c1cccc(NC(=O)CN(C)S(=O)(=O)c2ccco2)c1 ?
LEDGF integ inh: inactive; MBD2 DNA inh: inactive; UHRF1 MBD2 ctr: inactive; PRMT1 FP inh: inactive

What do the screens show for `CC(C)C(C#CC1CC1)NCc1ccc2c(c1)OCO2` (configuration not stated)?
LEDGF integ inh: inactive; MBD2 DNA inh: inactive; UHRF1 MBD2 ctr: inactive; PRMT1 FP inh: inactive

What do the screens show for `O=C1C(=Cc2cccc(F)c2)Cc2ccccc21`?
LEDGF integ inh: inactive; ABHD5-PLIN5 inh: 24; MBD2 DNA inh: inactive; UHRF1 MBD2 ctr: inactive; PRMT1 FP inh: inactive; ABHD5 PLIN5 conf: 28; HNF4 counter: 23

Results for CC1CCCN(S(=O)(=O)c2ccc(NC(=O)C3CCN(C(=O)c4ccco4)CC3)cc2)C1 (configuration not stated) ?
LEDGF integ inh: inactive; ABHD5-PLIN5 inh: 24; MBD2 DNA inh: inactive; UHRF1 MBD2 ctr: inactive; PRMT1 FP inh: inactive; ABHD5 PLIN5 conf: inactive; HNF4 counter: inactive

Results for O=C(CSc1nc2ccccc2n1CCc1ccccc1)N1CCOCC1 ?
LEDGF integ inh: inactive; RBBP9 inhibitor: inactive; ABHD5-PLIN5 inh: inactive; MBD2 DNA inh: inactive; UHRF1 MBD2 ctr: inactive; PRMT1 FP inh: inactive

How did O=C(c1ccccc1)c1cc(Cl)ccc1N1C(=O)C=CC1=O do in these assays?
LEDGF integ inh: inactive; RBBP9 inhibitor: inactive; ABHD5-PLIN5 inh: 38; MBD2 DNA inh: inactive; UHRF1 MBD2 ctr: inactive; PRMT1 FP inh: 91; ABHD5 PLIN5 conf: 47; HNF4 counter: 98

How did O=C(CCl)N1N=C(c2cccs2)CC1c1ccco1 (configuration not stated) do in these assays?
LEDGF integ inh: inactive; RBBP9 inhibitor: inactive; ABHD5-PLIN5 inh: inactive; MBD2 DNA inh: inactive; UHRF1 MBD2 ctr: inactive; PRMT1 FP inh: inactive

Results for CCc1ccc(CCNC(=O)OC2CC3CC2[C@H]2CCCCN2C3)cc1 (some centres not stated) ?
LEDGF integ inh: inactive; MBD2 DNA inh: inactive; UHRF1 MBD2 ctr: inactive; PRMT1 FP inh: inactive

Results for COc1ccccc1N1CCN(Cc2cc(Br)c(O)c3ncccc23)CC1 ?
LEDGF integ inh: inactive; RBBP9 inhibitor: inactive; ABHD5-PLIN5 inh: 25; MBD2 DNA inh: inactive; UHRF1 MBD2 ctr: inactive; PRMT1 FP inh: inactive; ABHD5 PLIN5 conf: inactive; HNF4 counter: 14

How did COc1ccc(C2CC(c3cccs3)=Nc3ccccc3S2)cc1 (configuration not stated) do in these assays?
LEDGF integ inh: inactive; RBBP9 inhibitor: inactive; ABHD5-PLIN5 inh: 60; MBD2 DNA inh: inactive; UHRF1 MBD2 ctr: inactive; PRMT1 FP inh: 83; ABHD5 PLIN5 conf: inactive; HNF4 counter: inactive

How did Cc1ccc(OC2CCN(C(=O)[C@@H](Cc3ccccc3)NC(=O)[C@H]3O[C@@H](n4ccc(=O)[nH]c4=O)[C@H](O)[C@@H]3O)CC2)cc1 do in these assays?
LEDGF integ inh: inactive; MBD2 DNA inh: inactive; UHRF1 MBD2 ctr: inactive; PRMT1 FP inh: inactive

How did CNC(=S)N(CCc1cccc(C)c1)Cc1cc2cc(OC)c(OC)cc2[nH]c1=O do in these assays?
LEDGF integ inh: inactive; RBBP9 inhibitor: inactive; ABHD5-PLIN5 inh: inactive; MBD2 DNA inh: inactive; UHRF1 MBD2 ctr: inactive; PRMT1 FP inh: inactive

What do the screens show for `Cc1ccc(Cn2cc(CN3[C@H](CC(C)C)COc4cc(Br)ccc4S3(=O)=O)nn2)cc1`?
LEDGF integ inh: inactive; MBD2 DNA inh: inactive; UHRF1 MBD2 ctr: inactive; PRMT1 FP inh: inactive

Results for O=c1[nH]c(/C=C\c2ccccc2F)nc(O)c1[N+](=O)[O-] ?
LEDGF integ inh: inactive; ABHD5-PLIN5 inh: 33; MBD2 DNA inh: inactive; UHRF1 MBD2 ctr: inactive; PRMT1 FP inh: inactive; ABHD5 PLIN5 conf: 55; HNF4 counter: 43

How did Cc1ccc2nc(-c3ccco3)c(Cc3ccccc3)n2c1 do in these assays?
LEDGF integ inh: inactive; ABHD5-PLIN5 inh: 38.1; MBD2 DNA inh: inactive; UHRF1 MBD2 ctr: inactive; PRMT1 FP inh: inactive; ABHD5 PLIN5 conf: inactive; HNF4 counter: inactive

What do the screens show for `COC(=O)C1=C(C)N(Cc2ccc(F)cc2)C(=S)NC1c1cccc(OC)c1` (configuration not stated)?
LEDGF integ inh: inactive; MBD2 DNA inh: inactive; UHRF1 MBD2 ctr: inactive; PRMT1 FP inh: inactive

How did CCN1CCN(Cc2c(O)ccc3c2O/C(=C\c2ccccc2)C3=O)CC1 do in these assays?
LEDGF integ inh: inactive; RBBP9 inhibitor: inactive; ABHD5-PLIN5 inh: inactive; MBD2 DNA inh: inactive; UHRF1 MBD2 ctr: inactive; PRMT1 FP inh: inactive

How did CC1=NOC(=O)/C1=C\c1ccc(-c2ccccc2Br)o1 do in these assays?
LEDGF integ inh: inactive; RBBP9 inhibitor: inactive; ABHD5-PLIN5 inh: 43; MBD2 DNA inh: inactive; UHRF1 MBD2 ctr: inactive; PRMT1 FP inh: inactive; ABHD5 PLIN5 conf: 93; HNF4 counter: 95

What do the screens show for `Nc1cc(Cl)ccc1Oc1ccc(Cl)cc1`?
LEDGF integ inh: inactive; RBBP9 inhibitor: inactive; ABHD5-PLIN5 inh: inactive; MBD2 DNA inh: inactive; UHRF1 MBD2 ctr: inactive; PRMT1 FP inh: inactive

How did O=C(O)c1cc2c(ccc3ccccc32)oc1=O do in these assays?
LEDGF integ inh: inactive; RBBP9 inhibitor: inactive; ABHD5-PLIN5 inh: inactive; MBD2 DNA inh: inactive; UHRF1 MBD2 ctr: inactive; PRMT1 FP inh: inactive

How did Cc1ccccc1C(=O)NCC(=O)OC(C)C(=O)NCc1ccco1 (configuration not stated) do in these assays?
LEDGF integ inh: inactive; ABHD5-PLIN5 inh: 25; MBD2 DNA inh: inactive; UHRF1 MBD2 ctr: inactive; PRMT1 FP inh: inactive; ABHD5 PLIN5 conf: inactive; HNF4 counter: inactive

High-throughput results (PubChem)
